In experiment [1] the test system is Ehrlich. Nature of the experiment: Cytotoxicity against mouse Ehrlich Ascites carcinoma assessed as non viable cells at 50 umol/mL after 2 hrs by trypan blue exclusion assay. In kind it is functional. The method in brief: (§1)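 EAC cells at 2.5 × 10^6/ml in saline. Compounds were dissolved in DMSO:saline (7:3). 100 µL cell suspension was mixed with compound and made to 1 mL with saline, giving final 200, 100, 75, 50 and 25 µM. Incubated 2 h at 37 °C. Trypan blue exclusion gave % non-viable cells. IC50 was read from the survival-ratio vs concentration curve.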

In experiment [2] the test system is Ehrlich. The experiment in a line: Cytotoxicity against mouse Ehrlich Ascites carcinoma assessed as non viable cells at 200 umol/mL after 2 hrs by trypan blue exclusion assay. It counts as functional. The method in brief: as §1
Experiment [3] deals with Ehrlich. The experiment in a line: Cytotoxicity against mouse Ehrlich Ascites carcinoma assessed as non viable cells at 100 umol/mL after 2 hrs by trypan blue exclusion assay. In kind it is functional. The procedure, abridged:
as §1

The test system of experiment [4] is Ehrlich. The experiment in a line: Cytotoxicity against mouse Ehrlich Ascites carcinoma assessed as non viable cells at 25 umol/mL after 2 hrs by trypan blue exclusion assay. It counts as functional. The procedure, abridged:
as §1

Experiment [5] is described as follows: Cytotoxicity against mouse Ehrlich Ascites carcinoma after 2 hrs by trypan blue exclusion assay. It counts as functional. The procedure, abridged: as §1
In experiment [6] the test system is Ehrlich. Nature of the experiment: Cytotoxicity against mouse Ehrlich Ascites carcinoma assessed as non viable cells at 75 umol/mL after 2 hrs by trypan blue exclusion assay. It counts as functional. The method in brief: as §1
Experiment [7] relates to Mus musculus. The experiment in a line: Radioprotective activity against gamma-irradiated Swiss albino mouse assessed as reduction of plasma lipid peroxide level at 150 mg/kg, ip after 7 days. In kind it is functional. As to conditions: route intraperitoneal. The procedure, abridged:
(§2)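 Female Swiss albino mice (25–30 g) were dosed ip at 150 mg/kg in CMC every other day ×3 over 7 days. Each dose was given 30 min before 6 Gy whole-body γ-irradiation (Cs-137, 0.86 Gy/min). Mice were fasted 16 h and bled by heart puncture 1 day after the last irradiation. Plasma lipid peroxide was measured as MDA (Yoshioka). Values are mean ± SE, n=8, as % change from control, with t test.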

The subject of experiment [8] is Mus musculus. Nature of the experiment: Radioprotective activity against gamma-irradiated Swiss albino mouse assessed as reduction of plasma lipid peroxide level at 150 mg/kg, ip after 7 days relative to control. In kind it is functional. Also noted: scale not given: the % may be the effect or the level left. As to conditions: route intraperitoneal. The procedure, abridged: as §2

Experiment [9] relates to Mus musculus. The experiment in a line: Radioprotective activity against gamma-irradiated Swiss albino mouse assessed as increase in blood glutathione level at 150 mg/kg, ip after 7 days relative to control. As to conditions: route intraperitoneal.
In experiment [10] the test system is Mus musculus. The experiment in a line: Radioprotective activity against gamma-irradiated Swiss albino mouse assessed as increase in blood glutathione level at 150 mg/kg, ip after 7 days. The following applies: route intraperitoneal.

These results are taken from ChEMBL document CHEMBL1142349, “Molecular modeling study and synthesis of novel pyrrolo[2,3-d]pyrimidines and pyrrolotriazolopyrimidines of expected antitumor and radioprotective activities” (Bioorg Med Chem, 2008).

One may read the IC50 as the concentration at which inhibition is half-maximal. Turning to `N#Cc1c(-c2ccccc2)cn(-c2ccc(S(N)(=O)=O)cc2)c1N`, the Activity in [1] is listed as 80%; in experiment [2], 100%; in [3], 100%; in experiment [4] it was 40%; in [6], 100%. Half-maximal inhibition in experiment [5] (IC50) was put at 88.8 µM.

Take `NS(=O)(=O)c1ccc(-n2cc(-c3ccccc3)c3c2ncn2nc(-c4ccccc4)nc32)cc1`: the Activity in experiment [1], in [2], in experiment [3], in experiment [4] and in experiment [6] was 0% in each case. In experiment [5], this compound returned an IC50 of more than 200 µM.

As to `N=c1c2c(-c3ccccc3)cn(-c3ccc(S(N)(=O)=O)cc3)c2ncn1NC(=S)Nc1ccccc1`, the Activity in experiment [1] came out at 60%; in experiment [2] it was 100%; in experiment [3], 95%; in [4], 50%; in experiment [6] it was 80%. The compound also yielded a half-inhibitory concentration (IC50) in experiment [5] of 26.5 µM.

As to `N#CCc1nc2c3c(-c4ccccc4)cn(-c4ccc(S(N)(=O)=O)cc4)c3ncn2n1`, the Activity in [1] is 0%; in experiment [2] it was 90%; in [3], 80%; in [4], 0%; in [6], 15%. Moreover, in experiment [5], the midpoint of inhibition, the IC50, lay at 90.2 µM.

On to `CC(=O)NS(=O)(=O)c1ccc(-n2cc(-c3ccccc3)c3c2ncn2nc(C)nc32)cc1`, for which the Activity in [1] came to 5%; in [2], 100%; in experiment [3], 80%; in [4], 0%; in [6], 20%. This compound also came in with an IC50 in experiment [5] of 75.8 µM.

With `NS(=O)(=O)c1ccc(-n2cc(-c3ccccc3)c3c2ncn2nc(S)nc32)cc1`, the Activity in experiment [1] is 0%; in experiment [2], 80%; in [3], 80%; in experiment [4], 0%; in experiment [6], 20%. Further, half-maximal inhibition in [5] (IC50) required 90.2 µM.

In the case of `N#Cc1c(N)nn2cnc3c(c(-c4ccccc4)cn3-c3ccc(S(N)(=O)=O)cc3)c12`, the Activity in [1], in experiment [2], in experiment [3], in experiment [4] and in experiment [6] was 0% in each case. The same compound came in with an IC50 in [5] of more than 200 µM.

Take `NS(=O)(=O)c1ccc(-n2cc(-c3ccccc3)c3/c(=N/C(=O)c4ccc(Cl)cc4)n(NC(=O)c4ccc(Cl)cc4)cnc32)cc1`: the Activity in [7] was 80.3 µmol/mL; in experiment [8], 101%; in experiment [9], 386%; in experiment [10], 304 mg/dL.

Turning to `COc1cccc2c1C(=O)c1c(O)c3c(c(O)c1C2=O)C[C@@](O)(C(=O)CO)C[C@@H]3O[C@H]1C[C@H](N)[C@H](O)[C@H](C)O1` [DOXORUBICIN], the Activity was 55% in experiment [1]; 100% in experiment [2]; 75% in [3]; 20% in [4]; 64% in experiment [6]. The same compound gave an IC50 in [5] of 81.5 µM.

Take `NS(=O)(=O)c1ccc(-n2cc(-c3ccccc3)c3c2ncn2ncnc32)cc1`: the Activity is reported as 0% in experiment [1]; 90% in experiment [2]; 60% in [3]; 0% in experiment [4]; 15% in [6]. The compound also displayed an IC50 in [5] of 100 µM.
